In ChEMBL document CHEMBL3232854, “Agonists for the adenosine A1 receptor with tunable residence time. A Case for nonribose 4-amino-6-aryl-5-cyano-2-thiopyrimidines” (J Med Chem, 2014):

How the values were obtained:
Adenosine receptor A1 [1] = biological target: T1, Adenosine receptor A1 (Homo sapiens, UniProt P30542); experiment: Displacement of [3H]DPCPX from human adenosine A1 receptor expressed in CHO cell membranes after 1 hr by beta scintillation counting analysis
T1 sequence (P30542 whole entry): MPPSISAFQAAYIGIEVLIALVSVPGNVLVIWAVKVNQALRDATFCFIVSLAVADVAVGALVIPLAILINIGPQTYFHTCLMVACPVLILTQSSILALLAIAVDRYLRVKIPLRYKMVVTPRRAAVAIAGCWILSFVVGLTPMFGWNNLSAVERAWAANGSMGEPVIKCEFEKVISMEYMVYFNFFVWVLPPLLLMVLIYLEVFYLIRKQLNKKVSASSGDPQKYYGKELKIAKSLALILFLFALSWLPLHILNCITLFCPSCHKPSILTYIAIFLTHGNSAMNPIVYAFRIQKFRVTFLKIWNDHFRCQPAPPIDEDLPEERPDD
Outline: (§1)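 Membranes from CHO cells stably expressing human A1 receptor (5 μg protein) incubated with [3H]DPCPX in 25 mM Tris-HCl pH 7.4, 5 mM MgCl2, 0.1% CHAPS, 1 h at 25 °C; nonspecific binding with 100 μM CPA; GF/B filtration, three ice-cold washes, scintillation counting. Single 1 μM points from ≥2 experiments in duplicate; Ki by nonlinear regression (radioligand KD 1.6 nM), ≥3 experiments in duplicate.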

[2] = biological target: T2, Adenosine receptor A1 (Homo sapiens) (UniProt P30542); experiment: Ratio for displacement of [3H]DPCPX from human adenosine A1 receptor expressed in CHO cell membranes at 10 times Ki after 15 mins by dual-point competition association assay to ratio for displacement of [3H]DPCPX from human adenosine A1 receptor expressed in CHO cell membranes 10 times Ki after 120 mins by dual-point competition association assay
T2 sequence (whole entry): T1 sequence (P30542 whole entry)

[3] = biological target: T2, Adenosine receptor A1 (Homo sapiens); experiment: Displacement of [3H]DPCPX from human adenosine A1 receptor expressed in CHO cell membranes assessed as residence time on receptor at 10 times Ki after 90 mins by competition association assay
[4] = biological target: Adenosine receptor A2a (Homo sapiens) (UniProt P29274); experiment: Displacement of [3H]ZM241385 from human adenosine A2A receptor expressed in HEK293 cell membranes at 1 uM after 2 hrs by beta scintillation counting analysis relative to control
Chain of Adenosine receptor A2a (Homo sapiens) (P29274 whole entry): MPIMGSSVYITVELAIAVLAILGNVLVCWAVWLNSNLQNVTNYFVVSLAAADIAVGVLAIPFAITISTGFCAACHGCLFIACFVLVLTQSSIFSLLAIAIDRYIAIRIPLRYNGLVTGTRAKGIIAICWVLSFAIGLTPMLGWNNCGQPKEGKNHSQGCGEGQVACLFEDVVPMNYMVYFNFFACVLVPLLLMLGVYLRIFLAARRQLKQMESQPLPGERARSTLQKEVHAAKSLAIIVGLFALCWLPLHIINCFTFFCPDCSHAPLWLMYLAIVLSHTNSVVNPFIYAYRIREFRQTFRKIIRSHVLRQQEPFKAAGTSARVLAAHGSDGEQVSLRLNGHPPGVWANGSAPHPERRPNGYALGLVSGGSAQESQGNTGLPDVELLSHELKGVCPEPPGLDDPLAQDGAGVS
Outline: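 HEK 293 membranes stably expressing human A2A receptor (25 μg protein) incubated with [3H]ZM241385 in 50 mM Tris-HCl pH 7.4, 2 h at 25 °C; compounds at 1 μM; nonspecific binding with 100 μM CPA; GF/B filtration, ice-cold washes, scintillation counting; ≥2 experiments in duplicate.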

[5] = biological target: T3, Adenosine receptor A2b (Homo sapiens) (UniProt P29275); experiment: Displacement of [3H]PSB603 from human adenosine A2B receptor expressed in CHO cell membranes at 1 uM after 2 hrs by beta scintillation counting analysis relative to control
T3 sequence (whole entry): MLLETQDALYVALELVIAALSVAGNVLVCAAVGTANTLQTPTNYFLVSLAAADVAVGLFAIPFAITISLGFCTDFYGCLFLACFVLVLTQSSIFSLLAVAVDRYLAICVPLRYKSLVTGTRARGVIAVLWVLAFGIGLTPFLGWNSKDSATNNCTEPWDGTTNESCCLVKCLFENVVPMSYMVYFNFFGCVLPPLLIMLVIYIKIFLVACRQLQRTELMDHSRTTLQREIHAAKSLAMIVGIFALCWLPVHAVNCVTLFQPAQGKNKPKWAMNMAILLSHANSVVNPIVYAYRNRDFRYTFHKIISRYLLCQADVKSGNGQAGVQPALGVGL

[6] = biological target: T4, Adenosine receptor A3 (Homo sapiens) (UniProt P0DMS8); experiment: Displacement of [3H]PSB11 from human adenosine A3 receptor expressed in CHO cell membranes at 1 uM after 2 hrs by beta scintillation counting analysis relative to control
T4 sequence (whole entry): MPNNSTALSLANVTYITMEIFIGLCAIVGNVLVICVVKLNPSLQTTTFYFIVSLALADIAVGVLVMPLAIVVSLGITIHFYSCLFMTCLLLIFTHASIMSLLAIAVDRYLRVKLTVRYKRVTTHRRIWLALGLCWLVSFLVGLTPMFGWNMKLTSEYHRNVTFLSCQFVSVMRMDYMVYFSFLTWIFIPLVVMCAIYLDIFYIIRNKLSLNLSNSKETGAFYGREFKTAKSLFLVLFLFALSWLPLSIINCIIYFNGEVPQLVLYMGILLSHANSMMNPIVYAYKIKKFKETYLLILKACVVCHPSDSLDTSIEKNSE
Outline: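 CHO membranes stably expressing human A3 receptor (45 μg protein) incubated with [3H]PSB11 and 1 μM compound in 50 mM Tris-HCl pH 8.0, 10 mM MgCl2, 1 mM EDTA, 0.01% CHAPS, 2 h at 25 °C; nonspecific binding with 100 μM NECA; filtration, washes without CHAPS, scintillation counting; ≥2 experiments in duplicate.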

[7] = biological target: T2, Adenosine receptor A1 (Homo sapiens); experiment: Agonist activity human adenosine A1 receptor expressed in CHO cell membranes assessed as stimulation of [35S]GTPgammaS binding preincubated for 30 mins followed by radioligand addition measured after 90 mins by beta scintillation counting analysis relative to N6-cyclopentyladenosine; assay type: functional
Adenosine receptor A1 [8] = biological target: T1, Adenosine receptor A1; experiment: Agonist activity human adenosine A1 receptor expressed in CHO cell membranes assessed as stimulation of [35S]GTPgammaS binding preincubated for 30 mins followed by radioligand addition measured after 90 mins by beta scintillation counting analysis; assay type: functional
[9] = biological target: T2, Adenosine receptor A1 (Homo sapiens); experiment: Displacement of [3H]DPCPX from human adenosine A1 receptor expressed in CHO cell membranes at 1 uM after 1 hr by beta scintillation counting analysis relative to control; outline: as §1

Compound	Ki (Adenosine receptor A1 [1]) [nM]	Ratio [2]	TIME [3] [h]	inhibition [4] [%]	inhibition [5] [%]	inhibition [6] [%]	Emax [7] [%]	EC50 (Adenosine receptor A1 [8]) [nM]	inhibition [9] [%]
N#Cc1c(N)nc(SCc2csc(-c3ccccc3F)n2)nc1-c1ccc2c(c1)OCO2	12	1.46	0.375	–	–	–	–	–	–
N#Cc1c(N)nc(SCc2csc(N3CCOCC3)n2)nc1-c1ccc2c(c1)OCO2	1.9	0.81	0.02	21	12	18	65	1.8	–
N#Cc1c(N)nc(SCc2csc(-c3cccc(F)c3)n2)nc1-c1ccc2c(c1)OCO2	14	1.24	0.55	–	–	–	–	–	–
Cc1ccc(-c2nc(SCc3csc(-c4ccc(Cl)cc4)n3)nc(N)c2C#N)cc1	–	–	–	–	–	–	–	–	44
N#Cc1c(N)nc(SCc2csc(-c3ccc4c(c3)OCO4)n2)nc1-c1ccc2c(c1)OCO2	2.5	0.93	–	–	–	–	–	–	–
N#Cc1c(N)nc(SCc2csc(C3CCCCC3)n2)nc1-c1ccc2c(c1)OCO2	6.3	1.17	–	–	–	–	–	–	–
Cc1ccc(-c2nc(CSc3nc(N)c(C#N)c(-c4ccc5c(c4)OCO5)n3)cs2)cc1	3.1	1.15	–	–	–	–	–	–	–
N#Cc1c(N)nc(SCc2csc(-c3ccc(Cl)cc3)n2)nc1-c1ccc2c(c1)OCO2	14	1.64	0.857	4.5	0	4.5	71	4.9	–
N#Cc1c(N)nc(SCc2csc(-c3cccc(Cl)c3)n2)nc1-c1ccc2c(c1)OCO2	42	1.24	0.5	–	–	–	–	–	–
N#Cc1c(N)nc(SCc2csc(-c3ccccc3)n2)nc1-c1ccc2c(c1)OCO2	2.4	1.1	–	-2	20	24	84	4.6	–
N#Cc1c(N)nc(SCc2csc(-c3ccc(Br)cc3)n2)nc1-c1ccc2c(c1)OCO2	5.2	1.67	0.983	2.9	1.7	-1.8	60	4.6	–
N#Cc1c(N)nc(SCc2coc(-c3cccc(F)c3)n2)nc1-c1ccc2c(c1)OCO2	15	1.24	0.0508	–	–	–	–	–	–
N#Cc1c(N)nc(SCc2csc(-c3ccccc3Cl)n2)nc1-c1ccc2c(c1)OCO2	75	1.29	0.588	–	–	–	–	–	–
N#Cc1c(N)nc(SCc2csc(-c3ccc(Cl)c(Cl)c3)n2)nc1-c1ccc2c(c1)OCO2	–	–	–	–	–	–	–	–	23
CN(C)c1ccc(-c2nc(SCc3csc(-c4ccc(Cl)cc4)n3)nc(N)c2C#N)cc1	233	–	–	–	–	–	–	–	–
CCOc1ccc(-c2nc(SCc3csc(-c4ccc(Cl)cc4)n3)nc(N)c2C#N)cc1	–	–	–	–	–	–	–	–	49
N#Cc1c(N)nc(SCc2csc(-c3ccc(Cl)cc3)n2)nc1-c1ccc(O)cc1	15	0.99	–	–	–	–	–	–	–
N#Cc1c(N)nc(SCc2coc(-c3ccc(F)cc3)n2)nc1-c1ccc2c(c1)OCO2	20	1.01	–	–	–	–	–	–	–
N#Cc1c(N)nc(SCc2c[nH]cn2)nc1-c1ccc2c(c1)OCO2	83	1.15	–	–	–	–	–	–	–
COc1ccc(-c2nc(SCc3csc(-c4ccc(Cl)cc4)n3)nc(N)c2C#N)cc1	–	–	–	–	–	–	–	–	73
N#Cc1c(N)nc(SCc2csc(-c3ccc(Cl)cc3)n2)nc1-c1ccc(OC(F)(F)F)cc1	185	–	–	–	–	–	–	–	–
COc1ccc(-c2nc(CSc3nc(N)c(C#N)c(-c4ccc5c(c4)OCO5)n3)cs2)cc1	1.8	1	–	3.2	3.5	11	104	1.9	–
N#Cc1c(N)nc(SCc2csc(-c3ccc([N+](=O)[O-])cc3)n2)nc1-c1ccc2c(c1)OCO2	11	0.95	–	–	–	–	–	–	–
CC(=O)Nc1ccc(-c2nc(SCc3csc(-c4ccc(Cl)cc4)n3)nc(N)c2C#N)cc1	14	0.97	–	44	2.5	5.5	112	3.9	–
N#Cc1c(N)nc(SCc2csc(-c3ccc(Cl)cc3)n2)nc1-c1ccc(OCCO)cc1	4.8	1.18	–	10	3.5	3	99	12	–
N#Cc1c(N)nc(SCc2csc(-c3ccc(Cl)cc3)n2)nc1-c1ccccc1	8.9	1.24	0.538	–	–	–	–	–	–
N#Cc1c(N)nc(SCc2coc(-c3ccc(Cl)cc3)n2)nc1-c1ccc2c(c1)OCO2	15	1.17	–	–	–	–	–	–	–
N#Cc1c(N)nc(SCc2csc(-c3ccc(F)cc3)n2)nc1-c1ccc2c(c1)OCO2	6.7	1.22	0.575	–	–	–	–	–	–
N#Cc1c(N)nc(SCc2csc(-c3ccc(C(F)(F)F)cc3)n2)nc1-c1ccc2c(c1)OCO2	18	1.2	–	–	–	–	–	–	–
N#Cc1c(N)nc(SCc2csc(-c3ccc(I)cc3)n2)nc1-c1ccc2c(c1)OCO2	9.9	1.4	1.06	2.5	7.5	9	82	9.5	–
